Measurements taken from ChEMBL document CHEMBL1128230, “5'-[4-(Pivaloyloxy)-1,3,2-dioxaphosphorinan-2-yl]-2'-deoxy-5-fluorouridine: a membrane-permeating prodrug of 5-fluoro-2'-deoxyuridylic acid (FdUMP)” (J Med Chem, 1995).
pIC50: −log10 of the molar value.

Legend:
Mus musculus [1] = assay: Median survival time of […] implanted intraperitoneally with P-388 leukemia sensitive cells for a dose of 100 mg/kg.; assay type: functional; settings: route intraperitoneal
Mus musculus [2] = assay: Percentage increase in life span of treated mice implanted intraperitoneally with P-388 leukemia sensitive cells compared with controls for a dose of 100 mg/kg.; assay type: functional; settings: P388, ip, route intraperitoneal
Summary of the method: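 Male BDF1 mice (six per group, about 22 g) inoculated ip with 1 × 10^6 P-388/0 leukemia cells on day 0. Drugs given ip daily for 5 consecutive days starting 24 h after implantation, in 0.9% saline or Emulphor 620 vehicle. Animals followed until death. %ILS = (T/C − 1) × 100 from median survival of treated versus saline-treated controls.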

Mus musculus [3] = assay: Average percentage weight change on day 5 in mice implanted intraperitoneally with P-388 leukemia sensitive cells for a dose of 100 mg/kg.; assay type: functional; settings: route intraperitoneal
Summary of the method: (§1)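 Male BDF1 mice, six per group, average weight 22 g; 1 × 10^6 P-388 cells (FU-sensitive P-388/0 or FU-resistant P-388/FU) inoculated ip on day 0. Dosing ip daily for 5 consecutive days starting 24 h after implantation. Saline vehicle for FU and FUdR; Emulphor 620 formulation for the prodrug. Followed until death. % ILS = (T/C − 1) × 100 from median survival versus saline-treated controls.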

Mus musculus [4] = assay: Median survival time of […] implanted intraperitoneally with P-388 leukemia resistant cells for a dose of 100 mg/kg.; assay type: functional; settings: route intraperitoneal
Mus musculus [5] = assay: Average percentage weight change on day 5 in mice implanted intraperitoneally with P-388 leukemia resistant cells for a dose of 100 mg/kg.; assay type: functional; settings: route intraperitoneal; summary of the method: as §1
Mus musculus [6] = assay: Percentage increase in life span of treated mice implanted intraperitoneally with P-388 leukemia resistant cells compared with controls for a dose of 100 mg/kg.; assay type: functional; settings: P388, ip, route intraperitoneal
Summary of the method: (§2)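 Male BDF1 mice (six per group, average 22 g) inoculated ip with 1 × 10^6 P-388 cells, wild-type or FU-resistant subline, on day 0. Drugs given ip daily for 5 consecutive days starting 24 h after implantation, in 0.9% saline or Emulphor 620 vehicle; followed until death. Median survival of treated (T) vs saline controls (C); % ILS = (T/C − 1) × 100; body weight change recorded.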

Mus musculus [7] = assay: Average percentage weight change on day 5 in mice implanted intraperitoneally with P-388 leukemia resistant cells at a dose of 40 mg/kg.; assay type: functional; settings: route intraperitoneal; summary of the method: as §2
CHO-FU = assay: Growth inhibitory activity against CHO/FU cells in culture.; assay type: functional, cell-based; settings: Cricetulus griseus
Summary of the method: (§3)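 CHO cells and FU-resistant CHO subline plated at about 200 cells per 35-mm dish and cloned with drug at 0, 0.5, 1.5, 5, 10, 50 and 100 µM for 7 days at 37 °C in humidified CO2. Clones fixed in 10% formaldehyde and stained with 0.1% crystal violet. Minimum inhibitory concentration is the lowest concentration giving colonies of fewer than 50 cells.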

Mus musculus [8] = assay: Median survival time of 15 mice implanted intraperitoneally with P-388 leukemia resistant cells at a dose of 30 mg/kg.; assay type: functional; settings: route intraperitoneal
Mus musculus [9] = assay: Average percentage weight change on day 5 in mice implanted intraperitoneally with P-388 leukemia resistant cells at a dose of 30 mg/kg.; assay type: functional; settings: route intraperitoneal; summary of the method: as §2
CHO = assay: Growth inhibitory activity against CHO cells in culture.; assay type: functional, cell-based; settings: Cricetulus griseus; summary of the method: as §3
Mus musculus [10] = assay: Median survival time of 15 mice implanted intraperitoneally with P-388 leukemia sensitive cells at a dose of 20 mg/kg.; assay type: functional; settings: route intraperitoneal
Mus musculus [11] = assay: Median survival time of 15 mice implanted intraperitoneally with P-388 leukemia resistant cells at a dose of 20 mg/kg.; assay type: functional; settings: route intraperitoneal
Mus musculus [12] = assay: Median survival time of 15 mice implanted intraperitoneally with P-388 leukemia resistant cells at a dose of 40 mg/kg.; assay type: functional; settings: route intraperitoneal
Mus musculus [13] = assay: Percentage increase in life span of treated mice implanted intraperitoneally with P-388 leukemia sensitive cells compared with controls at a dose of 30 mg/kg.; assay type: functional; settings: P388, ip, route intraperitoneal; summary of the method: as §2
Mus musculus [14] = assay: Percentage increase in life span of treated mice implanted intraperitoneally with P-388 leukemia resistant cells compared with controls at a dose of 30 mg/kg.; assay type: functional; settings: P388, ip, route intraperitoneal; summary of the method: as §2
Mus musculus [15] = assay: Average percentage weight change on day 5 in mice implanted intraperitoneally with P-388 leukemia sensitive cells at a dose of 20 mg/kg.; assay type: functional; settings: route intraperitoneal; summary of the method: as §2
Mus musculus [16] = assay: Average percentage weight change on day 5 in mice implanted intraperitoneally with P-388 leukemia resistant cells at a dose of 20 mg/kg.; assay type: functional; settings: route intraperitoneal; summary of the method: as §2
Mus musculus [17] = assay: Percentage increase in life span of treated mice implanted intraperitoneally with P-388 leukemia resistant cells compared with controls at a dose of 40 mg/kg.; assay type: functional; settings: P388, ip, route intraperitoneal; summary of the method: as §2
Mus musculus [18] = assay: Percentage increase in life span of treated mice implanted intraperitoneally with P-388 leukemia resistant cells compared with controls at a dose of 20 mg/kg.; assay type: functional; settings: P388, ip, route intraperitoneal; summary of the method: as §2
Mus musculus [19] = assay: Median survival time of 15 mice implanted intraperitoneally with P-388 leukemia sensitive cells at a dose of 30 mg/kg.; assay type: functional; settings: route intraperitoneal; summary of the method: as §2
Mus musculus [20] = assay: Average percentage weight change on day 5 in mice implanted intraperitoneally with P-388 leukemia sensitive cells at a dose of 30 mg/kg.; assay type: functional; settings: route intraperitoneal; summary of the method: as §2
Mus musculus [21] = assay: Percentage increase in life span of treated mice implanted intraperitoneally with P-388 leukemia sensitive cells compared with controls at a dose of 20 mg/kg.; assay type: functional; settings: P388, ip, route intraperitoneal; summary of the method: as §2
Mus musculus [22] = assay: Percentage increase in life span of treated mice implanted intraperitoneally with P-388 leukemia resistant cells compared with controls at a dose of 150 mg/kg.; assay type: functional; settings: P388, ip, route intraperitoneal; summary of the method: as §2
Mus musculus [23] = assay: Average percentage weight change on day 5 in mice implanted intraperitoneally with P-388 leukemia resistant cells at a dose of 100 mg/kg.; assay type: functional; settings: route intraperitoneal; summary of the method: as §1
Mus musculus [24] = assay: Median survival time of […] implanted intraperitoneally with P-388 leukemia sensitive cells at a dose of 100 mg/kg.; assay type: functional; settings: route intraperitoneal
Mus musculus [25] = assay: Percentage increase in life span of treated mice implanted intraperitoneally with P-388 leukemia resistant cells compared with controls at a dose of 67 mg/kg.; assay type: functional; settings: P388, ip, route intraperitoneal; summary of the method: as §2
Mus musculus [26] = assay: Median survival time of […] implanted intraperitoneally with P-388 leukemia resistant cells at a dose of 100 mg/kg.; assay type: functional; settings: route intraperitoneal
Mus musculus [27] = assay: Average percentage weight change on day 5 in mice implanted intraperitoneally with P-388 leukemia resistant cells at a dose of 67 mg/kg.; assay type: functional; settings: route intraperitoneal; summary of the method: as §1
Mus musculus [28] = assay: Percentage increase in life span of treated mice implanted intraperitoneally with P-388 leukemia resistant cells compared with controls at a dose of 100 mg/kg.; assay type: functional; settings: P388, ip, route intraperitoneal; summary of the method: as §2
Mus musculus [29] = assay: Median survival time of 15 mice implanted intraperitoneally with P-388 leukemia sensitive cells at a dose of 150 mg/kg.; assay type: functional; settings: route intraperitoneal
Mus musculus [30] = assay: Percentage increase in life span of treated mice implanted intraperitoneally with P-388 leukemia sensitive cells compared with controls at a dose of 67 mg/kg.; assay type: functional; settings: P388, ip, route intraperitoneal; summary of the method: as §2
Mus musculus [31] = assay: Percentage increase in life span of treated mice implanted intraperitoneally with P-388 leukemia sensitive cells compared with controls at a dose of 100 mg/kg.; assay type: functional; settings: P388, ip, route intraperitoneal; summary of the method: as §2
Mus musculus [32] = assay: Median survival time of […] implanted intraperitoneally with P-388 leukemia resistant cells at a dose of 150 mg/kg.; assay type: functional; settings: route intraperitoneal
Mus musculus [33] = assay: Median survival time of […] implanted intraperitoneally with P-388 leukemia resistant cells at a dose of 67 mg/kg.; assay type: functional; settings: route intraperitoneal
Mus musculus [34] = assay: Average percentage weight change on day 5 in mice implanted intraperitoneally with P-388 leukemia sensitive cells at a dose of 150 mg/kg.; assay type: functional; settings: route intraperitoneal; summary of the method: as §1
Mus musculus [35] = assay: Average percentage weight change on day 5 in mice implanted intraperitoneally with P-388 leukemia resistant cells at a dose of 150 mg/kg.; assay type: functional; settings: route intraperitoneal; summary of the method: as §1
Mus musculus [36] = assay: Percentage increase in life span of treated mice implanted intraperitoneally with P-388 leukemia sensitive cells compared with controls at a dose of 150 mg/kg.; assay type: functional; settings: P388, ip, route intraperitoneal; summary of the method: as §2
Mus musculus [37] = assay: Median survival time of 15 mice implanted intraperitoneally with P-388 leukemia sensitive cells at a dose of 67 mg/kg.; assay type: functional; settings: route intraperitoneal
Mus musculus [38] = assay: Average percentage weight change on day 5 in mice implanted intraperitoneally with P-388 leukemia sensitive cells at a dose of 100 mg/kg at a dose of 100 mg/kg.; assay type: functional; summary of the method: as §1
Mus musculus [39] = assay: Average percentage weight change on day 5 in mice implanted intraperitoneally with P-388 leukemia sensitive cells at a dose of 67 mg/kg.; assay type: functional; settings: route intraperitoneal; summary of the method: as §1

O=S(=O)([O-])CCS.[Na+] [MESNA]
MST (Mus musculus [1]): 11 days | ILS at 100 mg/kg (Mus musculus [2]): 0% | Weight change (Mus musculus [3]): 10% | MST (Mus musculus [4]): 11 days | Weight change (Mus musculus [5]): 12% | ILS at 100 mg/kg (Mus musculus [6]): 0%

O=c1[nH]cc(F)c(=O)[nH]1 [FLUOROURACIL]
Weight change (Mus musculus [7]): -18% | pIC50 (CHO-FU): 4.00 | MST (Mus musculus [8]): 9 days | Weight change (Mus musculus [9]): -15% | pIC50 (CHO): 5.30 | MST (Mus musculus [10]): 16 days | MST (Mus musculus [11]): 10 days | MST (Mus musculus [12]): 9 days | ILS at 30 mg/kg (Mus musculus [13]): 55% | ILS at 30 mg/kg (Mus musculus [14]): -18% | Weight change (Mus musculus [15]): -5% | Weight change (Mus musculus [16]): -6% | ILS at 40 mg/kg (Mus musculus [17]): -18% | ILS at 20 mg/kg (Mus musculus [18]): -9% | MST (Mus musculus [19]): 17 days | Weight change (Mus musculus [20]): -15% | ILS at 20 mg/kg (Mus musculus [21]): 45%

C=CC=O [ACROLEIN]
pIC50 (CHO-FU): 4.30 | pIC50 (CHO): 4.30

O=c1[nH]c(=O)n([C@H]2C[C@H](O)[C@@H](CO)O2)cc1F [FLOXURIDINE]
ILS at 150 mg/kg (Mus musculus [22]): 18% | Weight change (Mus musculus [23]): -10% | MST (Mus musculus [24]): 19 days | ILS at 67 mg/kg (Mus musculus [25]): 9% | MST (Mus musculus [26]): 13 days | Weight change (Mus musculus [27]): -6% | ILS at 100 mg/kg (Mus musculus [28]): 18% | MST (Mus musculus [29]): 20 days | ILS at 67 mg/kg (Mus musculus [30]): 45% | ILS at 100 mg/kg (Mus musculus [31]): 73% | MST (Mus musculus [32]): 13 days | MST (Mus musculus [33]): 12 days | Weight change (Mus musculus [34]): -5% | Weight change (Mus musculus [35]): -10% | ILS at 150 mg/kg (Mus musculus [36]): 82% | MST (Mus musculus [37]): 16 days | Weight change (Mus musculus [38]): -4% | Weight change (Mus musculus [39]): -2%
